Measurements published in article PMC4493896 (Journal of Medicinal Chemistry, 2015).

Key:
[1] = test system: CREB-mediated gene transcription; experiment: CREB Renilla luciferase; assay type: cell-based; details: HEK 293T cells
[2] = test system: A549, MCF-7, MDA-MB-231, MDA-MB-468 cells; experiment: MTT assay, statements across the cancer cell line panel; assay type: cell-based; details: 72 h
Procedure, shortened: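 Cells in DMEM with nonessential amino acids and 10% FBS (37 °C, 5% CO2) attached overnight, then took test compound at a range of concentrations up to 100 μM for 72 h. MTT (0.5 mg/mL in complete medium) was added for 3 h at 37 °C, formazan dissolved in DMSO, A570 read. Growth = 100×(At−A0)/(Ac−A0), with time-0 and medium-treated controls.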

cancer and normal cells = details: same assay conditions; cited from earlier work
Nurr1/NR4A2 mRNA = experiment: qRT-PCR of endogenous CREB target gene in HEK 293T cells; assay type: cell-based; details: forskolin 10 μM

Cl.NCCCOc1cc2ccccc2cc1C(=O)NCCCOc1cc2ccccc2cc1C(=O)Nc1ccc(Cl)cc1 [Compound 3b, 3-(3-Aminopropoxy)-N-(3-((3-((4-chlorophenyl)carbamoyl)naphthalen-2-yl)oxy)propyl)-2-naphthamide Hydrochloride]
decrease of CREB inhibition activity in comparison to 3a [1]: about 2 fold

Cl.O=C(NCCCOc1cc2ccccc2cc1C(=O)Nc1ccc(Cl)cc1O)c1cc2ccccc2cc1OCCCN1CCOCC1 [Compound 3e, N-(4-Chloro-2-hydroxyphenyl)-3-(3-(3-(3-morpholinopropoxy)-2-naphthamido)propoxy)-2-naphthamide Hydrochloride]
growth inhibition activity in the other three cancer cell lines ([2]; A549, MCF-7, MDA-MB-231, MTT): no activity

O=C(NCCCOc1cc2ccccc2cc1C(=O)Nc1ccc(Cl)cc1O)c1cc2ccccc2cc1OCCCO [Compound 3g, N-(4-Chloro-2-hydroxyphenyl)-3-(3-(3-(3-hydroxypropoxy)-2-naphthamido)propoxy)-2-naphthamide]
GI50 ([2]; read-out: GI50 values, range over all four cancer cell lines): 10.2 to 82.7 µM

COc1cccc2c1C(=O)c1c(O)c3c(c(O)c1C2=O)C[C@@](O)(C(=O)CO)C[C@@H]3O[C@H]1C[C@H](N)[C@H](O)[C@H](C)O1 [doxorubicin]
differential toxicity between cancer and normal cells (cancer and normal cells): did not show differential toxicity

C=C[C@@]1(C)CC(=O)[C@]2(O)[C@@]3(C)[C@@H](O)CCC(C)(C)[C@@H]3[C@H](O)[C@H](OC(C)=O)[C@@]2(C)O1 [forskolin]
stimulation of Nurr1/NR4A2 level (Nurr1/NR4A2 mRNA): ~31 fold
